Laboratory results published in PubChem BioAssay AID588556 (Sanford-Burnham Center for Chemical Genomics, 2011).
pIC50: −log10 of the molar value. The source made the active and inactive calls.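 The calls were made as follows: active = IC50 at or below 20 µM in the 24 hour cytotoxicity test; inactive = the rest.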

Test system: CHO-CHOP cells viability, ATPLite luminescence, 24 h
Experiment: CHO-CHOP cell viability loss – 24 h exposure, ATPLite luminescence, cytotoxicity control for UPR apoptotic arm activator project, SAR follow-up (AID 588556)
How it was run: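 Technique: ATPLite 1-Step luminescence / Test system: CHO-CHOP reporter cell line / Input: 500 cells per well / Timing: 16-18 h cell pre-culture, 24 h compound treatment, 37 °C / Compound dosing: dose-response series, final DMSO at most 1%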

SMILES | pIC50 | IC50
O=C(Nc1nc2ccc(F)cc2s1)c1ccccn1 | 5.71 | –
O=C(Nc1ccc(S(=O)(=O)N2CCNCC2)cc1)c1ccc([N+](=O)[O-])o1 | – | > 80 µM (inactive)
CC1CN(S(=O)(=O)c2ccc(NC(=O)c3ccc([N+](=O)[O-])o3)cc2)CC(C)O1 (stereo not given) | – | 51.4 µM (inactive)
O=C(Nc1ccc(S(=O)(=O)N2CCC(F)CC2)cc1)c1ccc([N+](=O)[O-])o1 | – | 32.6 µM (inactive)
O=C(Nc1ccc(S(=O)(=O)N2CCCC2)cc1)c1ccc([N+](=O)[O-])o1 | – | 25 µM (inactive)
O=C(Nc1ccc(S(=O)(=O)N2CCC(O)CC2)cc1)c1ccc([N+](=O)[O-])o1 | – | 45.9 µM (inactive)
O=C(Nc1nc2ccc(Cl)cc2s1)c1ccccn1 | 5.91 | –
CC1(C)CCN(S(=O)(=O)c2ccc(NC(=O)c3ccc([N+](=O)[O-])o3)cc2)CC1 | 4.90 | –
O=C(Nc1nc2cc(F)c(F)cc2s1)c1ccccn1 | 5.58 | –
O=C(Nc1nc2c(F)cccc2s1)c1ccccn1 | 5.80 | –
O=C(Nc1ccc(S(=O)(=O)N2CCOCC2)cc1)c1ccc([N+](=O)[O-])s1 | – | > 80 µM (inactive)
O=C(Nc1nc2cc(F)cc(F)c2s1)c1ccccn1 | 5.74 | –
O=C(Nc1ccc(S(=O)(=O)N2CCC3(CCCCC3)CC2)cc1)c1ccc([N+](=O)[O-])o1 | 5.94 | –
O=C(Nc1nc2cc(F)ccc2s1)c1ccccn1 | 5.80 | –
O=C(Nc1nc2ccc(C(F)(F)F)cc2s1)c1ccccn1 | 5.91 | –
O=C(Nc1ccc(S(=O)(=O)N2CCOCC2)cc1)c1ccc([N+](=O)[O-])o1 | – | 53.5 µM (inactive)
Cc1cc(C)c2nc(NC(=O)c3ccccn3)sc2c1 | 5.27 | –
O=C(Nc1nc2ccc(F)c(F)c2s1)c1ccccn1 | 5.85 | –
O=C(Nc1nc2c(F)ccc(F)c2s1)c1ccccn1 | 5.78 | –
O=C(Nc1ccc(S(=O)(=O)c2ccccc2)cc1)c1ccc([N+](=O)[O-])o1 | – | 40.4 µM (inactive)
O=C(Nc1nc2c(F)c(F)ccc2s1)c1ccccn1 | 5.77 | –
O=C(Nc1ccc(S(=O)(=O)N2CCC(Cl)CC2)cc1)c1ccc([N+](=O)[O-])o1 | – | 66.8 µM (inactive)
O=C(Nc1nc2c(F)cc(F)cc2s1)c1ccccn1 | 5.85 | –
O=C(Nc1ccc(S(=O)(=O)N2CCCCC2)cc1)c1ccc([N+](=O)[O-])o1 | – | > 80 µM (inactive)
O=C(Nc1ccc(S(=O)(=O)C2CCOCC2)cc1)c1ccc([N+](=O)[O-])o1 | – | 66.3 µM (inactive)
O=C(Nc1ccc(S(=O)(=O)C2CCCCC2)cc1)c1ccc([N+](=O)[O-])o1 | – | 26.7 µM (inactive)
CC1CCN(S(=O)(=O)c2ccc(NC(=O)c3ccc([N+](=O)[O-])o3)cc2)CC1 | – | > 80 µM (inactive)
CC(C)(C)C1CCN(S(=O)(=O)c2ccc(NC(=O)c3ccc([N+](=O)[O-])o3)cc2)CC1 | 5.62 | –
O=C(Nc1nc2c(Cl)cc(Cl)cc2s1)c1ccccn1 | 4.88 | –
O=C(Nc1nc2cccc(F)c2s1)c1ccccn1 | 5.63 | –
